Measurements taken from ChEMBL document CHEMBL3124864, “Development of antimycobacterial tetrahydrothieno[2,3-c]pyridine-3-carboxamides and hexahydrocycloocta[b]thiophene-3-carboxamides: Molecular modification from known antimycobacterial lead” (Eur J Med Chem, 2014).
In brackets after ≈: the same amount, converted by molar mass.

Legend:
[1] = system: Mycobacterium tuberculosis; assay: Antitubercular activity against Mycobacterium tuberculosis H37Rv ATCC 27294 after 28 days by two-fold serial dilution method; assay type: functional; settings: H37Rv ATCC 27294, 672 h
Procedure, shortened: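 Agar dilution on Middlebrook 7H11 with OADC, compound incorporated as two-fold serial dilutions. Inoculum from fresh 7H11/OADC slants, adjusted to 1 mg/mL wet weight in 0.05% Tween 80 saline and diluted 10^-2 to about 10⁷ cfu/mL, then spotted onto the drug-containing agar. Growth read after 28 days. MIC taken as the lowest concentration giving complete inhibition.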

[2] = Cytotoxicity against mouse RAW264.7 cells assessed as growth inhibition at 50 uM after 72 hrs by MTT assay; assay type: cell-based; settings: read-out: GI
Procedure, shortened: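 RAW 264.7 cells were exposed to compound for 72 h. Viability was read as cellular conversion of MTT to formazan using a non-radioactive cell proliferation kit. Results were expressed as percentage growth inhibition.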

[3] = system: Mycobacterium tuberculosis; assay: Antitubercular activity against Mycobacterium tuberculosis H37Rv ATCC 27294 after 28 days by two-fold serial dilution method in presence of efflux pump inhibitor verapamil; assay type: functional; settings: H37Rv ATCC 27294, 672 h
[4] = Selectivity index of cytotoxicity against mouse RAW264.7 cells to antitubercular activity against Mycobacterium tuberculosis H37Rv ATCC 27294; assay type: toxicity, cell-based; settings: read-out: Selectivity Index

Row | Compound | MIC [1] | inhibition at 72 h, 50 µM [2] | MIC [3] | selectivity ratio [4]
1 | CC(=O)Nc1sc2c(c1C(N)=O)CCN(C)C2 | 39.4 µM (≈ 9.99 µg/mL) | – | – | –
2 | CN1CCc2c(sc(NC(=O)C3CC3)c2C(N)=O)C1 | 5.57 µM (≈ 1.56 µg/mL) | 22.2% | 2.78 µM | –
3 | NC(=O)c1c(NC(=O)c2ccccc2)sc2c1CCCCCC2 | 15.2 µM (≈ 4.99 µg/mL) | 26.6% | 5.06 µM | –
4 | O=C(O)c1cn(C2CC2)c2cc(N3CCNCC3)c(F)cc2c1=O [CIPROFLOXACIN] | 9.41 µM (≈ 3.12 µg/mL) | – | 9.41 µM | –
5 | COc1ccccc1C(=O)Nc1sc2c(c1C(N)=O)CCN(C)C2 | 36.1 µM (≈ 12.5 µg/mL) | – | – | –
6 | NC(=O)c1c(NC(=O)C2CC2)sc2c1CCCCCC2 | 17.1 µM (≈ 4.99 µg/mL) | 16.9% | 8.53 µM | –
7 | COc1ccccc1C(=O)Nc1sc2c(c1C(N)=O)CCCCCC2 | 13.9 µM (≈ 4.99 µg/mL) | 24.8% | 6.96 µM | –
8 | CN1CCc2c(sc(NC(=O)c3ccc(Oc4ccccc4)cc3)c2C(N)=O)C1 | 30.6 µM (≈ 12.5 µg/mL) | – | – | –
9 | NC(=O)c1c(NC(=O)c2cccc([N+](=O)[O-])c2)sc2c1CCCCCC2 | 16.7 µM (≈ 6.24 µg/mL) | 36.1% | 16.7 µM | –
10 | COc1ccccc1C(=O)Nc1sc2c(c1C(N)=O)CCN(C(C)=O)C2 | 66.8 µM (≈ 25 µg/mL) | – | – | –
11 | NC(=O)c1c(NC(=O)C2CCCCC2)sc2c1CCCCCC2 | 9.33 µM (≈ 3.12 µg/mL) | 16.6% | 3.11 µM | –
12 | NC(=O)c1c(NC(=O)C2CCCC2)sc2c1CCCCCC2 | 9.73 µM (≈ 3.12 µg/mL) | 18.3% | 9.73 µM | –
13 | CN1CCc2c(sc(NC(=O)c3cccc([N+](=O)[O-])c3)c2C(N)=O)C1 | 34.6 µM (≈ 12.5 µg/mL) | – | – | –
14 | CC(=O)N1CCc2c(sc(NC(=O)C3CCCC3)c2C(N)=O)C1 | 74.4 µM (≈ 25 µg/mL) | – | – | –
15 | CC(=O)N1CCc2c(sc(NC(=O)c3cccs3)c2C(N)=O)C1 | 9.15 µM (≈ 3.2 µg/mL) | – | 4.57 µM | 13
16 | CN1CCc2c(sc(NC(=O)C3CCCC3)c2C(N)=O)C1 | 5.06 µM (≈ 1.56 µg/mL) | 18.2% | 5.06 µM | –
17 | NC(=O)c1c(NC(=O)c2cccc3ccccc23)sc2c1CCCCCC2 | 13.2 µM (≈ 4.99 µg/mL) | 28.3% | 3.29 µM | –

Row | Compound | MIC [1] | inhibition at 72 h, 50 µM [2] | MIC [3] | selectivity ratio [4]
18 | CC(=O)Nc1sc2c(c1C(N)=O)CCN(C(C)=O)C2 | 88.6 µM (≈ 24.9 µg/mL) | – | – | –
19 | CC(=O)Nc1sc2c(c1C(N)=O)CCCCCC2 | 18.7 µM (≈ 4.99 µg/mL) | 24.6% | 9.36 µM | –
20 | CN1CCc2c(sc(NC(=O)c3ccccc3)c2C(N)=O)C1 | 37.9 µM (≈ 11.9 µg/mL) | – | – | –
21 | Cc1ccc(C(=O)Nc2sc3c(c2C(N)=O)CCN(C)C3)cc1 | 37.9 µM (≈ 12.5 µg/mL) | – | – | –
22 | CN1CCc2c(sc(NC(=O)C3CCCCC3)c2C(N)=O)C1 | 7.76 µM (≈ 2.49 µg/mL) | 18.3% | 2.58 µM | –
23 | CN1CCc2c(sc(NC(=O)c3cccc4ccccc34)c2C(N)=O)C1 | 17.1 µM (≈ 6.24 µg/mL) | 28.4% | 8.53 µM | –
24 | CC(=O)N1CCc2c(sc(NC(=O)c3cccc([N+](=O)[O-])c3)c2C(N)=O)C1 | 64.3 µM (≈ 25 µg/mL) | – | – | –
25 | CC(=O)N1CCc2c(sc(NC(=O)C3CCCCC3)c2C(N)=O)C1 | 71.4 µM (≈ 25 µg/mL) | – | – | –
26 | NNC(=O)c1ccncc1 [ISONIAZID] | 0.72 µM (≈ 0.0987 µg/mL) | – | 0.72 µM | –
27 | CC(=O)N1CCc2c(sc(NC(=O)c3ccc(Oc4ccccc4)cc3)c2C(N)=O)C1 | 57.3 µM (≈ 25 µg/mL) | – | – | –
28 | CC(=O)N1CCc2c(sc(NC(=O)c3cccc4ccccc34)c2C(N)=O)C1 | 63.5 µM (≈ 25 µg/mL) | – | – | –
29 | NC(=O)c1c(NC(=O)c2ccc(Oc3ccccc3)cc2)sc2c1CCCCCC2 | 3.7 µM (≈ 1.56 µg/mL) | 22.2% | 1.23 µM | > 10
30 | CC(=O)N1CCc2c(sc(NC(=O)c3ccc(C)cc3)c2C(N)=O)C1 | 69.8 µM (≈ 24.9 µg/mL) | – | – | –
31 | Cc1ccc(C(=O)Nc2sc3c(c2C(N)=O)CCCCCC3)cc1 | 4.54 µM (≈ 1.55 µg/mL) | 20.5% | 2.27 µM | –
32 | CC(=O)N1CCc2c(sc(NC(=O)C3CC3)c2C(N)=O)C1 | 81.2 µM (≈ 24.9 µg/mL) | – | – | –
33 | CC[C@@H](CO)NCCN[C@@H](CC)CO [ETHAMBUTOL] | 7.64 µM (≈ 1.56 µg/mL) | – | 3.82 µM | –
34 | CC(=O)N1CCc2c(sc(NC(=O)c3ccccc3)c2C(N)=O)C1 | 72.7 µM (≈ 24.9 µg/mL) | – | – | –
